Measurements reported in paper PMC2825117 (Journal of Medicinal Chemistry, 2010).

Key:
JMJD2E = biological target: T1, JMJD2E (Homo sapiens, UniProt B2RXH2); assay: MALDI-TOF MS based demethylation assay, JMJD2E; type: biochemical
T1 sequence (B2RXH2 1-337): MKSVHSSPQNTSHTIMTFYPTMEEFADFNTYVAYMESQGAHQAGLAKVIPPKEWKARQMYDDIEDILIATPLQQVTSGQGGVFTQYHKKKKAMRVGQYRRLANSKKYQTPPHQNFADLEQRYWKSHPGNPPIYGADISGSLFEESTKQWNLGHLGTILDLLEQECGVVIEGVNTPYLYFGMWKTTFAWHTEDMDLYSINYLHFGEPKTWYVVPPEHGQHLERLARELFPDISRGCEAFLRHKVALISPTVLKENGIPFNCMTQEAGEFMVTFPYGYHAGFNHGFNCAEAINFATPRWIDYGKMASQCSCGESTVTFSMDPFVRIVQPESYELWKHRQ
Method in brief: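 Enzyme: human JMJD2E catalytic domain (residues 1-337), expressed in E. coli as N-terminal His6-tagged protein and purified by Ni-affinity chromatography. Quenched reaction mixtures are mixed with α-cyano-4-hydroxycinnamic acid matrix and analysed by MALDI-TOF MS. Percentage demethylation comes from the relative intensities of the peptide methylation states. IC50 is derived from how percentage demethylation varies across inhibitor concentrations.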

JMJD2A = biological target: T2, JMJD2A (Homo sapiens, UniProt O75164); assay: MALDI-TOF MS based demethylation assay, JMJD2A; type: biochemical
T2 sequence (O75164 1-1064): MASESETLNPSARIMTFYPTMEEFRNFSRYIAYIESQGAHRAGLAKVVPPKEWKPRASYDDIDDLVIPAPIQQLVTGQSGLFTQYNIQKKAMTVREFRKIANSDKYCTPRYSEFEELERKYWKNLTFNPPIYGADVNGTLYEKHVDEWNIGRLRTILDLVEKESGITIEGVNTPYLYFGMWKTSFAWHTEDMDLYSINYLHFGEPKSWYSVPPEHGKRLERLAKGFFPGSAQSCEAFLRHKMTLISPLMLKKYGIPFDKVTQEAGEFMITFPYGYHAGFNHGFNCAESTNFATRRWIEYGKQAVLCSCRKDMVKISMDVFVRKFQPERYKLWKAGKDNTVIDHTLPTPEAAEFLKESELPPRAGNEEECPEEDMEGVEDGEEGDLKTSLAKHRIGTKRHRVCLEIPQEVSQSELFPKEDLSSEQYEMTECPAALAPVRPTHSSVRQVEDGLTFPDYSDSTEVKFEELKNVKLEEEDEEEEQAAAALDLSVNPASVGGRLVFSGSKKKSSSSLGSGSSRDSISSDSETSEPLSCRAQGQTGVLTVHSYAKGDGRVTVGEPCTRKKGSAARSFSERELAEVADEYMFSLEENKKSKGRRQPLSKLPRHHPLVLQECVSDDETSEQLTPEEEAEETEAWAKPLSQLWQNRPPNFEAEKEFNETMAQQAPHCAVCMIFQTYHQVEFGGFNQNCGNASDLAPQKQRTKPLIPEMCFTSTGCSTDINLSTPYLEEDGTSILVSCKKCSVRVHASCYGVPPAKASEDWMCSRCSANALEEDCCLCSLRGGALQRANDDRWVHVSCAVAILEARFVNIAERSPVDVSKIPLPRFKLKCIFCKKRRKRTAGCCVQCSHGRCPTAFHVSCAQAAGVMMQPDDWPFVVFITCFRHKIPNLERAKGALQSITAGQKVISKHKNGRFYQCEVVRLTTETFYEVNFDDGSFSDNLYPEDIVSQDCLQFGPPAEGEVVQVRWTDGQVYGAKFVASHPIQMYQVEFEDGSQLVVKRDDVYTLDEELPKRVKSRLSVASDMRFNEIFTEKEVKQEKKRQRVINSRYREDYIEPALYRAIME

PHD2 = PHD2 (Homo sapiens, UniProt Q9GZT9); assay: PHD2 biochemical activity assay; settings: hydroxylation of CODD peptide substrate, MALDI-TOF MS
PHD2, sequence (Q9GZT9 whole entry): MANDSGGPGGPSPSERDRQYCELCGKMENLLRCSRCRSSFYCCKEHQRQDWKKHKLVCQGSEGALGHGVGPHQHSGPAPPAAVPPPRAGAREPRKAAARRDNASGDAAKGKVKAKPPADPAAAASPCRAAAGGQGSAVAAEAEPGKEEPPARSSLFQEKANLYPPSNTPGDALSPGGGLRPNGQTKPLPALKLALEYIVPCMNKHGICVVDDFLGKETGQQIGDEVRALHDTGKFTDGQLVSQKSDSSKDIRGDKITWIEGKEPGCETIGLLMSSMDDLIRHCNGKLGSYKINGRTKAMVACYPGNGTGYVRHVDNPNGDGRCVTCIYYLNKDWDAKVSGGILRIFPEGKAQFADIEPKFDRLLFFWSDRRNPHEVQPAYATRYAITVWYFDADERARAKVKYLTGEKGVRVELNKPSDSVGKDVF

FIH = FIH (Homo sapiens, UniProt Q9NWT6); assay: FIH MALDI-TOF hydroxylation assay; type: biochemical
FIH, sequence (Q9NWT6 whole entry): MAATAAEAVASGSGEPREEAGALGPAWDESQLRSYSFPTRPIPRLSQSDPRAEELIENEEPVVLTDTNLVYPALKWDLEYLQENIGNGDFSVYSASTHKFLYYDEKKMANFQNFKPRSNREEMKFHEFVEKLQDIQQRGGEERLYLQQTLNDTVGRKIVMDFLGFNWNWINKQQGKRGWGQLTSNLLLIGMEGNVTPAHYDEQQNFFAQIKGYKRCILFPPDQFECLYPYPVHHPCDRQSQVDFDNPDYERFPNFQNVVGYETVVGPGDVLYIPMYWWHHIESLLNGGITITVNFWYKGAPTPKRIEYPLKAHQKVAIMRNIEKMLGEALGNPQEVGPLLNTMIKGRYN

Row | Structure (SMILES) | IC50 (JMJD2E) | inhibitory activity toward PHD2 (in words) (PHD2) | IC50 (FIH) | other results
1 | O=C(O)C(=O)N[C@H](Cc1ccc(OS(=O)(=O)c2ccccc2)cc1)C(=O)O [7d] | 43 µM |  |  | IC50 (JMJD2A): 17 µM
2 | O=C(O)C(=O)N[C@H](Cc1ccc(OS(=O)(=O)c2ccc(F)cc2)cc1)C(=O)O [7e] |  | No inhibitory activity |  | 
3 | O=C(O)C(=O)N[C@H](Cc1ccc(OS(=O)(=O)c2ccc(Br)cc2)cc1)C(=O)O [7f] |  | No inhibitory activity | 60.2 µM | 
4 | O=C(O)C(=O)N[C@H](Cc1ccc(OCc2ccccc2[N+](=O)[O-])cc1)C(=O)O [10k] | 47 µM |  |  | 
5 | CC(C)(C)c1ccc(S(=O)(=O)Oc2ccc(C[C@@H](NC(=O)C(=O)O)C(=O)O)cc2)cc1 [7c] |  | No inhibitory activity | 37.2 µM | selectivity of inhibition (JMJD2E) with regard to FIH (FIH; comparison of JMJD2E FDH IC50 and FIH MALDI-TOF IC50): relatively low
6 | O=C(O)CNC(=O)C(=O)O [1a, N-oxalylglycine, reference compound] |  | potent inhibitor of PHD2 |  | 
